Measured values reported in paper PMC10560980 (International Journal for Parasitology: Drugs and Drug …, 2023).
“Also recorded” adds a separate entry of the source. Like-named read-outs stand apart in the source and are kept apart here.

Assays:
[1] = tested on: Neonatal Foreskin Fibroblasts (NFF); assay: Mammalian cell susceptibility assay; type: cell-based, human; conditions: for IC50: read-out: IC50 (M; mean ± SD) NFF; for Selectivity: NFF IC50 / Giardia IC50
[2] = tested on: assemblage B G. duodenalis BRIS/91/HEPU/1279 trophozoites; assay: G. duodenalis compound susceptibility assay; type: cell-based; conditions: Giardia duodenalis
[3] = tested on: BRIS/91/HEPU/1279 trophozoites; assay: Minimum lethal concentration; type: cell-based, Giardia duodenalis; conditions: 48 h exposure, then four days in culture
Outline: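 Assemblage B BRIS/91/HEPU/1279 trophozoites in modified TYI-S-33 were exposed to compound for 48 h. They were then returned to drug-free culture for four more days and imaged by brightfield at 10x to judge regrowth. Albendazole ran alongside. Experiments were done at least three times in duplicate.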

[4] = tested on: L. donovani DD8 amastigotes; assay: L. donovani intracellular amastigote imaging assay in THP-1 cells; type: cell-based; conditions: Leishmania donovani, THP-1, 96 h, read-out: IC50 (M; mean ± SD) L. donovani
Outline: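 L. donovani DD8 promastigotes were kept in modified M199 Hanks medium, pH 6.8, with 10% heat-inactivated FBS at 27 °C. PMA-differentiated THP-1 cells were infected with metacyclic promastigotes (1:5 host:parasite), then exposed 96 h to 80–0.004 µM final. Cells were fixed in 4% paraformaldehyde, stained with SYBR green/CellMask Deep Red and imaged at 20x; an infected cell held >3 parasites. Controls were 2 µM amphotericin B and 0.4% DMSO. Assays ran twice in triplicate; IC50 came from 4-parameter regression.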

[5] = tested on: Staphylococcus aureus (ATCC 29213); assay: Antibacterial microbroth dilution; type: cell-based; conditions: 20 h exposure, LB broth
Outline: (§1)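 Broth microdilution per CLSI in LB broth. A 20 mM test-compound solution was diluted in LB broth. Organisms were exposed to compound for 20 h, then growth inhibition was scored to define the MIC. Ampicillin was the positive control.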

[6] = tested on: Enterococci faecalis (ATCC 29212); assay: Antibacterial microbroth dilution; type: cell-based; conditions: 20 h exposure, LB broth
Outline: as §1

[7] = tested on: Escherichia coli (ATCC 25922); assay: Antibacterial microbroth dilution; type: cell-based; conditions: 20 h exposure, LB broth
Outline: as §1

[8] = tested on: Plasmodium falciparum 3D7 asexual erythrocytic parasites; assay: 48 h [3H]-hypoxanthine incorporation assay; type: cell-based; conditions: for IC50: Plasmodium falciparum, 3D7, 48 h, read-out: IC50 (M; mean ± SD) P. falciparum; for average % inhibition at highest concentration tested, P. falciparum: at 5.0 × 10^−5 M (50 μM), 50 µM
Outline: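 Compound exposure and [3H]-hypoxanthine uptake ran 48 h. Controls were uninfected RBC background, untreated, DMSO vehicle and chloroquine. % inhibition was taken versus matched vehicle minus background. At least two independent assays were run in triplicate. Where no IC50 could be fitted, % inhibition at the highest concentration was reported.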

[9] = tested on: MTZ resistant assemblage B BRIS/91/HEPU/1279m1 parasites; assay: G. duodenalis compound susceptibility assay; type: cell-based; conditions: Giardia duodenalis, 48 h, read-out: IC50 (nM; mean ± SD) AB-MTZ
Outline: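 The metronidazole-resistant assemblage B line was kept in modified TYI-S-33 with 10% heat-inactivated FBS and penicillin/streptomycin under 15 µM metronidazole, withdrawn two days before testing. Trophozoites had 48 h dose-response exposure and were scored by automated microscopy, at least three times in triplicate. Inhibition was taken versus DMSO vehicle minus media background. IC50 came from 4-parameter variable-slope nonlinear regression.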

[10] = Aqueous solubility; type: physicochemical
[11] = tested on: Trypanosoma cruzi Tulahuen strain intracellular amastigotes; assay: T. cruzi intracellular amastigote imaging assay in 3T3 cells; type: cell-based; conditions: for IC50: Trypanosoma cruzi, TULAHUEN, NIH3T3, read-out: IC50 (M; mean ± SD) T. cruzi
Outline: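 T. cruzi Tulahuen was maintained in 3T3 fibroblasts in phenol red-free RPMI with 10% FBS and passaged with freshly egressed trypomastigotes. Intracellular amastigotes were scored by high-content imaging, with final concentrations up to 73.2 µM. Each compound was run as single point over three experimental replicates. Controls were 30 µM puromycin (host cells) and 12 µM nifurtimox (amastigotes). IC50 came from 4-parameter variable-slope nonlinear regression.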

[12] = tested on: G. duodenalis BAH2c2; assay: In vivo efficacy in mouse model of giardiasis; set-up: species or system outbred Swiss mice
Outline: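 Seven-day-old outbred Swiss pups (groups of ten) were orally gavaged with 10^5 BAH2c2 trophozoites in 0.9% saline. Faecal cysts were tracked daily by centrifugal flotation and immunofluorescence counting. About 1 week post-infection, mice received oral gavage once daily for three days: vehicle, test compound, or metronidazole 100 mg/kg. The next day, small-intestine trophozoites were counted manually and large-intestine cysts per gram. Efficacy followed WAAVP guidelines; groups were compared by t-test.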

[13] = tested on: G. duodenalis BRIS/87/HEPU/713 assemblage A; assay: G. duodenalis compound susceptibility assay; type: cell-based; conditions: Giardia duodenalis, 48 h, read-out: IC50 (nM; mean ± SD) AA
[14] = tested on: Human Embryonic Kidney (HEK-293) cells; assay: Mammalian cell susceptibility assay, HEK-293; type: cell-based; conditions: HEK293, read-out: growth inhibition, HEK293
[15] = tested on: faecal microbiome; assay: Microbiome assessment; type: in vivo, outbred Swiss mice
Outline: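 Three groups of 12 outbred Swiss mice received vehicle control, metronidazole 100 mg/kg or test compound 7.4 mg/kg daily on days 1, 2 and 3. Faecal samples were collected from individual animals on days 0–5 and stored at room temperature in 80% ethanol. About 0.2 g of each sample was homogenised with glass beads in lysis buffer for 16S rRNA profiling.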

[16] = Storage stability of solid; type: physicochemical; conditions: crystalline solid; ambient conditions; several months
[17] = tested on: Giardia; conditions: in humans; ref Nabarro et al., 2015; cited from earlier work
[18] = 48 h, read-out: IC50 (M; mean ± SD) Giardia (48h), Compounds Australia samples, assemblage B BRIS/91/HEPU/1279 trophozoites, 48 h, > = highest concentration tested
[19] = read-out: IC50 (M; mean ± SD) Giardia AB, purchased (ChemDiv) or synthesized batches, assemblage B BRIS/91/HEPU/1279
[20] = 0.74 mg/kg for three days, oral gavage, PBS vehicle
[21] = 7.4 mg/kg daily for three days, 50%PBS/DMSO vehicle, P > 0.05
[22] = 100 mg/kg for three days, positive control, first experiment

Work on `CCCSc1ccc2nc(NC(=O)OC)[nH]c2c1` [ABZ, Albendazole, reference compound] yielded an IC50 ([1]; Homo sapiens, Fibroblast) of 1100 nM, a Selectivity [1] of 19.3 and an IC50 [2, 18] of 57 nM. The IC50 [2, 19] was 57 nM and the “minimum lethal concentration (MLC)” value [3] was 0.15 µM.

In the case of `C[C@@H]1[C@H](O)[C@@H](C)/C=C/C=C/C=C/C=C/C=C/C=C/C=C/[C@H](O[C@@H]2O[C@H](C)[C@@H](O)[C@H](N)[C@@H]2O)C[C@@H]2O[C@](O)(C[C@@H](O)C[C@@H](O)[C@H](O)CC[C@@H](O)C[C@@H](O)CC(=O)O[C@H]1C)C[C@H](O)[C@H]2C(=O)O` [AMB, Amphotericin B, reference compound], the IC50 [4] is reported as 87 nM.

In the case of `CC1(C)S[C@@H]2[C@H](NC(=O)[C@H](N)c3ccccc3)C(=O)N2[C@H]1C(=O)O` [AMP, ampicillin, reference compound], the “MIC (M) S. aureus” value [5] is reported as less than 3.7e-05 M, the “MIC (M) E. faecalis” value [6] is reported as less than 3.7e-05 M and the “MIC (M) E. coli” value [7] is reported as less than 3.7e-05 M.

With `CCN(CC)CCCC(C)Nc1ccnc2cc(Cl)ccc12` (stereo not shown) [CQ, chloroquine, reference compound] the IC50 ([1]; Homo sapiens, Fibroblast) was 31000 nM and the IC50 [8] was 14 nM.

With `Cc1cc2[nH]c(C(=O)Nc3ccccc3Cl)c(CN3CCOCC3)c2s1` [Compound 2, N-(2-chlorophenyl)-2-methyl-6-(morpholinomethyl)-4H-thieno [3,2-b]pyrrole-5-carboxamide] the IC50 ([1]; Homo sapiens, Fibroblast) was greater than 10000 nM, the inhibition at 100 µM ([1]; Homo sapiens, Fibroblast, read-out: growth inhibition, NFF) was less than 50% and the Selectivity [1] was greater than 32. For the same compound, the selectivity indices ([1]; follow up studies, NFF and HEK293 vs Giardia) was greater than 8333, the IC50 [9] was 5.5 nM and the aqueous solubility [10] was “poor”. For the same compound, the IC50 [11] was greater than 73000 nM, the “growth inhibition, T. cruzi” value ([11]; up to highest concentration tested) was less than 50% and the “MIC (M) S. aureus” value [5] was greater than 0.0002 M. For the same compound, the “reduction of cyst burden vs vehicle” value [12, 20] was 98.8%, the “reduction of trophozoite burden vs vehicle” value [12, 20] was 73.5% and the “reduction of cyst burden vs vehicle” value [12, 21] was 80.1%. For the same compound, the “reduction of trophozoite burden vs vehicle” value [12, 21] was 54.2%, the IC50 [13] was 10 nM and the IC50 [4] was greater than 80000 nM. For the same compound, the inhibition at 100 µM [14] was less than 50%, the “change in bacterial profile of faecal microbiome” value ([15]; 7.4 mg/kg daily for three days) was “does not impact the normal gut microbiota; also recorded: did not detect any significant (P < 0.05) changes in the bacterial profile; also recorded: did not significantly impact the gut microbial diversity” and the “MIC (M) E. faecalis” value [6] was greater than 0.0002 M. For the same compound, the IC50 [8] was greater than 50000 nM, the “average % inhibition at highest concentration tested, P. falciparum” value [8] was less than 50% and the “average % inhibition at highest concentration tested, P. falciparum” value ([8]; listed as 2b) was 2.0%. For the same compound, the “MIC (M) E. coli” value [7] was greater than 0.0002 M, the IC50 [2, 18] was 310 nM and the IC50 ([2]; 48 h, read-out: IC50 (nM; mean ± SD) AB, purchased/resynthesised batches, 48 h, BRIS/91/HEPU/1279 assemblage B) was 8.6 to 12 nM. The IC50 [2, 19] was 12 nM, the “minimum lethal concentration (MLC)” value [3] was 0.062 µM and the stability to storage [16] was “stable”.

For `Cc1ncc([N+](=O)[O-])n1CCO` [MTZ, metronidazole, reference compound], the “reduction of cyst burden vs vehicle” value [12, 22] is given as 65.6%, the “reduction of trophozoite burden vs vehicle” value [12, 22] is given as 98.1% and the reported failure rates [17] is given as “up to 40%”. For the same compound, the “change in bacterial profile of faecal microbiome” value ([15]; 100 mg/kg daily for three days) was “significant shift from the vehicle (DMSO/PBS) and compound 2 exposed mice from Day 1–3”.

In the case of `CC1CS(=O)(=O)CCN1/N=C/c1ccc([N+](=O)[O-])o1` (stereo not shown) [NFX, nifurtimox, reference compound], the IC50 [11] is reported as 980 nM.
